Test results reported in ChEMBL document CHEMBL1914430, “Synthesis of some new 1,3,5-trisubstituted pyrazolines bearing benzene sulfonamide as anticancer and anti-inflammatory agents” (Bioorg Med Chem Lett, 2011).

Legend:
Assay type in all cases: functional
Rattus norvegicus [1] = assay: Antiinflammatory activity in Wistar rat assessed as inhibition of carrageenan-induced hind paw edema at 20 mg/kg, po administered 30 mins before carrageenan challenge measured after 3 hrs by plethysmometer
Outline: (§1)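 Wistar rats of either sex, 150–175 g, fasted 16 h, n = 6 per group. Compound given orally at 20 mg/kg as a suspension in 1% CMC in water (10 mL/kg); controls got vehicle only. After 30 min, 0.1 mL of 1% carrageenan in saline was injected subplantar into the left hind paw. Paw volume was measured by plethysmometer at 0, 3 and 5 h. Inhibition = (1 − Vt/Vc) × 100, reported as mean ± SEM.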

Rattus norvegicus [2] = assay: Antiinflammatory activity in Wistar rat assessed as inhibition of carrageenan-induced hind paw edema at 20 mg/kg, po administered 30 mins before carrageenan challenge measured after 5 hrs by plethysmometer; outline: as §1
CCRF-CEM = assay: Anticancer activity against human CCRF-CEM cells after 48 hrs
Outline: (§2)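 NCI Drug Evaluation Branch 60-cell-line screen across leukemia, melanoma, lung, colon, CNS, ovarian, renal, prostate and breast panels. The incubation period is 48 h. Parameters are derived from dose–response data: GI50 is the concentration giving 50% decrease in net growth, TGI is total growth inhibition, and LC50 is net 50% loss of initial cells. Values beyond the tested range are reported as greater or less than the maximum or minimum concentration.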

HL-60(TB) = assay: Anticancer activity against human HL-60(TB) cells after 48 hrs; conditions: HL-60, 48 h
Outline: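 NCI 60-cell-line panel protocol: cells exposed to compound for 48 h. Initial one-dose screen at 10⁻⁵ M. GI50 = concentration giving 50% decrease in net cell growth. TGI = concentration giving total growth inhibition. LC50 = concentration giving net 50% loss of initial cells at the end of incubation. A value not reached or exceeded is reported as greater or less than the highest or lowest concentration tested.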

MOLT-4 = assay: Anticancer activity against human MOLT4 cells after 48 hrs; conditions: MOLT-4, 48 h
Outline: (§3)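 NCI 60-line panel protocol with a 48 h incubation. Per line: GI50 = concentration giving 50% decrease in net cell growth; TGI = total growth inhibition; LC50 = net 50% loss of initial cells. When the level was not reached or was exceeded, the value is given as greater or less than the highest or lowest concentration tested.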

A549 = assay: Anticancer activity against human A549 cells after 48 hrs; conditions: A549, 48 h; outline: as §2
HOP-92 = assay: Anticancer activity against human HOP92 cells after 48 hrs; conditions: HOP-92, 48 h; outline: as §2
NCI-H226 = assay: Anticancer activity against human NCI-H226 cells after 48 hrs; conditions: NCI-H226, 48 h; outline: as §3
NCI-H322M = assay: Anticancer activity against human NCI-H322M cells after 48 hrs; outline: as §3
HCC 2998 = assay: Anticancer activity against human HCC2998 cells after 48 hrs; conditions: HCC 2998, 48 h; outline: as §2
HCT-116 = assay: Anticancer activity against human HCT116 cells after 48 hrs; conditions: HCT-116, 48 h; outline: as §2
HT-29 = assay: Anticancer activity against human HT-29 cells after 48 hrs; conditions: HT-29, 48 h; outline: as §2
KM12 = assay: Anticancer activity against human KM12 cells after 48 hrs; conditions: KM12, 48 h; outline: as §2
SF-295 = assay: Anticancer activity against human SF295 cells after 48 hrs; conditions: SF-295, 48 h; outline: as §3
SF-539 = assay: Anticancer activity against human SF539 cells after 48 hrs; conditions: SF-539, 48 h; outline: as §3
Malme-3M = assay: Anticancer activity against human MALME-3M cells after 48 hrs; outline: as §2
MDA-MB-435 = assay: Anticancer activity against human MDA-MB-435 cells after 48 hrs; conditions: MDA-MB-435, 48 h; outline: as §2
SK-MEL-2 = assay: Anticancer activity against human SK-MEL-2 cells after 48 hrs; conditions: SK-MEL-2, 48 h; outline: as §3
SK-MEL-28 = assay: Anticancer activity against human SK-MEL-28 cells after 48 hrs; conditions: SK-MEL-28, 48 h; outline: as §3
OVCAR-3 = assay: Anticancer activity against human OVCAR3 cells after 48 hrs; conditions: OVCAR-3, 48 h; outline: as §3
OVCAR-5 = assay: Anticancer activity against human OVCAR5 cells after 48 hrs; conditions: OVCAR-5, 48 h; outline: as §3
OVCAR-8 = assay: Anticancer activity against human OVCAR8 cells after 48 hrs; conditions: OVCAR-8, 48 h; outline: as §3
CAKI-1 = assay: Anticancer activity against human Caki1 cells after 48 hrs; conditions: CAKI-1, 48 h; outline: as §2
UO-31 = assay: Anticancer activity against human UO31 cells after 48 hrs; conditions: UO-31, 48 h
Outline: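 NCI ~60 human tumour cell line panel with a 48 h incubation. GI50 is the concentration giving a 50% fall in net growth, TGI gives total growth inhibition, and LC50 gives a net 50% loss of initial cells. An effect not reached or exceeded is reported as greater or less than the highest or lowest concentration tested.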

PC-3 = assay: Anticancer activity against human PC3 cells after 48 hrs; conditions: PC-3, 48 h; outline: as §3
DU-145 = assay: Anticancer activity against human DU145 cells after 48 hrs; conditions: DU-145, 48 h; outline: as §2
MCF7 = assay: Anticancer activity against human MCF7 cells after 48 hrs; conditions: MCF7, 48 h; outline: as §2
[3] = read-out: LC50 (the source's name)

Molecule COc1ccc(C2CC(c3cc(Cl)c(C)cc3O)=NN2c2ccc(S(N)(=O)=O)cc2)cc1OC (stereo not given) has an inhibition in vivo at 20 mg/kg (Rattus norvegicus [1]) of 60.5%, an inhibition in vivo at 20 mg/kg (Rattus norvegicus [2]) of 68.3% and a GI50 (CCRF-CEM) of 5.35 µM. For the same molecule, the LC50 (concentration causing net 50% loss of initial cells) (CCRF-CEM) was over 100 µM, the TGI (CCRF-CEM) was over 100 µM and the GI50 (HL-60(TB)) was 3.42 µM. The LC50 (HL-60(TB)) was over 100 µM, the TGI (HL-60(TB)) was 100 µM and the GI50 (MOLT-4) was 5.29 µM. It also gave an LC50 (MOLT-4) of over 100 µM, a TGI (MOLT-4) of over 100 µM and a GI50 (A549) of 3.54 µM. For the same molecule, the LC50 (net 50% loss of initial cells) (A549) was over 100 µM, the TGI (A549) was 19.7 µM and the GI50 (HOP-92) was 1.81 µM. For the same molecule, the TGI (HOP-92) was 7.42 µM, the CC50 (HOP-92; [3]) was over 100 µM and the GI50 (NCI-H226) was 5.62 µM. The TGI (NCI-H226) was 23.1 µM, the CC50 (NCI-H226; [3]) was 86.4 µM and the GI50 (NCI-H322M) was 4.45 µM. For the same molecule, the LC50 (net 50% loss of initial cells) (NCI-H322M) was over 100 µM, the TGI (NCI-H322M) was 39.7 µM and the GI50 (HCC 2998) was 2.72 µM. The LC50 (net 50% loss of initial cells) (HCC 2998) was 27.4 µM, the TGI (HCC 2998) was 7.25 µM and the GI50 (HCT-116) was 1.72 µM. It also gave a TGI (HCT-116) of 4.36 µM, a CC50 (HCT-116; [3]) of 12.4 µM and a GI50 (HT-29) of 2.24 µM. For the same molecule, the TGI (HT-29) was 6.48 µM, the CC50 (HT-29; [3]) was 36.9 µM and the GI50 (KM12) was 3.07 µM. The LC50 (concentration causing net 50% loss of initial cells) (KM12) was 49.2 µM, the TGI (KM12) was 8.77 µM and the GI50 (SF-295) was 2.7 µM. The LC50 (concentration giving net 50% loss of initial cells) (SF-295) was 0.34 µM, the TGI (SF-295) was 6.24 µM and the GI50 (SF-539) was 2.1 µM. For the same molecule, the LC50 (concentration causing net 50% loss of initial cells) (SF-539) was 12 µM, the TGI (SF-539) was 4.75 µM and the GI50 (Malme-3M) was 3.65 µM. It also gave a TGI (Malme-3M) of 24.6 µM, a CC50 (Malme-3M; [3]) of over 100 µM and a GI50 (MDA-MB-435) of 3.97 µM. For the same molecule, the TGI (MDA-MB-435) was 24 µM, the CC50 (MDA-MB-435; [3]) was over 100 µM and the GI50 (SK-MEL-2) was 5.87 µM. For the same molecule, the LC50 (SK-MEL-2) was over 100 µM, the TGI (SK-MEL-2) was 32.7 µM and the GI50 (SK-MEL-28) was 4.29 µM. For the same molecule, the TGI (SK-MEL-28) was 17.7 µM, the CC50 (SK-MEL-28; [3]) was 62.7 µM and the GI50 (OVCAR-3) was 3.37 µM. For the same molecule, the LC50 (concentration giving 50% net loss of initial cells) (OVCAR-3) was 77.5 µM, the TGI (OVCAR-3) was 9.8 µM and the GI50 (OVCAR-5) was 2.25 µM. It also gave an LC50 (OVCAR-5) of 27.8 µM, a TGI (OVCAR-5) of 6.36 µM and a GI50 (OVCAR-8) of 3.39 µM. The TGI (OVCAR-8) was 17.9 µM, the CC50 (OVCAR-8; [3]) was over 100 µM and the GI50 (CAKI-1) was 2.78 µM. For the same molecule, the LC50 (concentration giving 50% net loss of initial cells) (CAKI-1) was over 100 µM, the GI50 (UO-31) was 3.3 µM and the CC50 (UO-31; [3]) was over 100 µM. The GI50 (PC-3) was 2.61 µM, the TGI (PC-3) was 13.7 µM and the CC50 (PC-3; [3]) was over 100 µM. For the same molecule, the GI50 (DU-145) was 4.49 µM, the LC50 (concentration causing net 50% loss of initial cells) (DU-145) was over 100 µM and the TGI (DU-145) was 21.7 µM. It also gave a GI50 (MCF7) of 3.07 µM, an LC50 (MCF7) of over 100 µM and a TGI (MCF7) of 13.6 µM.
